These results are taken from ChEMBL document CHEMBL2163334, “Discovery of highly potent and selective pan-Aurora kinase inhibitors with enhanced in vivo antitumor therapeutic index” (J Med Chem, 2012).

SMILES strings stand for the structures. pKd: −log10 of the molar value. The source made the active and inactive calls.

Data set [1] concerns HCT-116. The experiment in a line: Antitumor activity against human HCT116 cells xenografted in athymic nude rat assessed as tumor growth inhibition at 5 mg/kg, iv administered QD for 4 days per week followed by 3 days off per week for 3 weeks. Format: functional, organism-based. On the set-up: dose 5 mg/kg. The method, boiled down:
(§1)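 Subcutaneous flank HCT-116 xenografts in nude rats; at Day 1 groups of 10 with mean tumor 301-306 mm³. Tail-vein iv in TPPW (2% Tween-80, 5% propylene glycol, 10% PG-400, 83% water) at 10 mL/kg, weight-adjusted: days 1,3,5,8,10,12,15,17,19 or days 1-4, 8-11, 15-18. Irinotecan control 100 mg/kg ip weekly ×3.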
On the technique in general: A xenograft is tissue or cells of one species grown in another, often human tumour cells in immunodeficient mice.

In another data set the target is Aurora kinase B (Homo sapiens, UniProt Q96GD4). The experiment in a line: Inhibition of Aurora kinase B in human HCT116 cells assessed as induction of 8N polyploidy. To be noted: HCT-116. Format: cell-based.
Chain of Aurora kinase B (Q96GD4 whole entry): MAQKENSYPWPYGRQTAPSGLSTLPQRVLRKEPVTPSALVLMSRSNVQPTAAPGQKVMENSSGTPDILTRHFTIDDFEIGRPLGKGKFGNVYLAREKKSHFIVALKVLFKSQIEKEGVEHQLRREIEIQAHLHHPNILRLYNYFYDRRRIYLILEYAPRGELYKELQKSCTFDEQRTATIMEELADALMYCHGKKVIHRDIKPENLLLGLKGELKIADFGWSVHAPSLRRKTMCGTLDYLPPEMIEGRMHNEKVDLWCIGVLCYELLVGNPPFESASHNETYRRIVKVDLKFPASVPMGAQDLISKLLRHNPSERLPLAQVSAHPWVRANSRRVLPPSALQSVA
For another data set, the target named is T1, Aurora kinase C (Homo sapiens, UniProt Q9UQB9).
T1 sequence (Q9UQB9 whole entry): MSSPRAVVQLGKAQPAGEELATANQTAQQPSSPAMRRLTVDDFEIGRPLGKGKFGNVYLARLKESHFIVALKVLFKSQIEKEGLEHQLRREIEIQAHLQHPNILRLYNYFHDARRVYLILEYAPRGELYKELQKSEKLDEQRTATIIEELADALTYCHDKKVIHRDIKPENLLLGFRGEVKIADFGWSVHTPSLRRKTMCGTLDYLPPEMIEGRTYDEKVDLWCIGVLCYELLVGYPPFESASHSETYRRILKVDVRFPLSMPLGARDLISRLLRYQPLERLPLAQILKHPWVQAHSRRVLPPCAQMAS
The experiment in a line: Binding affinity to Aurora kinase C.

Data set [2] in a line: Half life in Nu/Nu rat at 15 mg/kg, iv administered using TPPW as vehicle. It is filed as ADME, organism-based. More on the design: dose 15 mg/kg, route intravenous. To be noted: in vivo. In short, it runs like this:
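Plasma from K3 EDTA blood at 5, 15, 30 min, 1, 2, 4, 6, 24 h; acetonitrile extraction with internal standard, LC-MS/MS on C8 column, 5-95% ACN gradient with 0.05% formic acid.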

The subject of data set [3] is HCT-116. Nature of the data set: Antitumor activity against human HCT116 cells xenografted in athymic nude rat assessed as tumor growth inhibition at 2.5 mg/kg, iv administered QD for 4 days per week followed by 3 days off per week for 3 weeks. It is filed as functional, organism-based. More on the design: dose 2.5 mg/kg. In short, it runs like this: as §1
Data set [4] has as its system HCT-116. The experiment in a line: Antitumor activity against human HCT116 cells xenografted in athymic nude rat assessed as tumor growth inhibition at 10 mg/kg, iv administered QD for 4 days per week followed by 3 days off per week for 3 weeks. It is filed as functional, organism-based. On the set-up: dose 10 mg/kg. In short, it runs like this: as §1
The nature of data set [5]: Half life in Sprague-Dawley rat at 1 mg/kg, iv administered using PEG400/water as vehicle. It is filed as ADME, organism-based. On the set-up: dose 1 mg/kg, route intravenous. To be noted: in vivo. The method, boiled down: (§2)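 SD rats fasted overnight, given 1 mg/kg iv in PEG400/water (3:1, v/v); three per arm. Blood into K3 EDTA at 5, 15, 30 min, 1, 2, 4, 6, 24 h, spun at 4 °C; plasma extracted with six volumes acetonitrile plus internal standard and quantified by LC-MS/MS (C8 column, formic acid/ACN gradient).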

A short description of data set [6]: Clearance in Sprague-Dawley rat at 1 mg/kg, iv administered using PEG400/water as vehicle. It is filed as ADME, organism-based. More on the design: dose 1 mg/kg, route intravenous. To be noted: in vivo. In short, it runs like this: as §2

For the compound `Cc1cc(Nc2nc(Sc3ccc(NC(=O)CN4CC[C@@H](C(=O)N5CCC(F)(F)C5)C4)cc3)nn3cccc23)n[nH]1`, the TGI result in the data set on HCT-116 [1], in the data set on HCT-116 [3] and in the data set with HCT-116 [4] was “Active” in each case. At Aurora kinase B, the inhibition entry is “Dose-dependent effect”. Also, at Aurora kinase C, the pKd (in general, −log10 of the Kd, conventionally taken in molar units) was > 8.00. The half-life (usually the time needed for the level to fall by half in the phase considered) is 3.7 h in data set [2] and 17.5 h in data set [5]. The clearance (in general, the rate of elimination divided by the concentration) in data set [6] was determined as 21.1 mL/min/kg.
